Reference: ChEMBL document CHEMBL1125180, “3-Hydroxy-3-methylglutaryl-coenzyme A reductase inhibitors. 8. Side chain ether analogues of lovastatin” (J Med Chem, 1991)

biological target: T1, 3-hydroxy-3-methylglutaryl-coenzyme A reductase (Rattus norvegicus, UniProt P51639); assay: In vitro inhibitory activity against rat liver HMG-CoA reductase enzyme
T1 sequence (P51639 whole entry): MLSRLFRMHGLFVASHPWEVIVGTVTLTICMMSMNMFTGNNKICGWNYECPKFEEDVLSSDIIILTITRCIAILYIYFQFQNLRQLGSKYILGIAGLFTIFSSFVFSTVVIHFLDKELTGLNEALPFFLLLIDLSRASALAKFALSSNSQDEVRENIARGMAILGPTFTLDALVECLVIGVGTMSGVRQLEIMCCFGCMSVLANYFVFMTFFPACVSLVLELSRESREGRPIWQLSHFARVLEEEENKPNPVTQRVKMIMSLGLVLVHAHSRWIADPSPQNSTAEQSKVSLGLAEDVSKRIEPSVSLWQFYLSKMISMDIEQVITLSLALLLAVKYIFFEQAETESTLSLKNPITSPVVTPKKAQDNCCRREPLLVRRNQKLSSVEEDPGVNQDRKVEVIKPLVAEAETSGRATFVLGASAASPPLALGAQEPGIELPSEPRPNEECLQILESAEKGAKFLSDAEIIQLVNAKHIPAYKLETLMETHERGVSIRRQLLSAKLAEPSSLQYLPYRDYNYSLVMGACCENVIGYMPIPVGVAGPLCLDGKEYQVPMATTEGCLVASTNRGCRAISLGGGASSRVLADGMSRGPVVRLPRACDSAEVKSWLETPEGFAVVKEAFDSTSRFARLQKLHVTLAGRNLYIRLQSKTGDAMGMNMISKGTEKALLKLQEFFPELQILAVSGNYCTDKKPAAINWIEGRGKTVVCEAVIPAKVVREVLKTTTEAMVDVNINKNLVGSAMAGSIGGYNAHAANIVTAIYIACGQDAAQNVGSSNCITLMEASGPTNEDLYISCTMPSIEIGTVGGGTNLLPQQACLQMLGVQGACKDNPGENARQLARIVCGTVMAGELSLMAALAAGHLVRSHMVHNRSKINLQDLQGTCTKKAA

`C=C(C)CO[C@H]1C[C@@H](C)C=C2C=C[C@H](C)[C@H](CCC3C[C@@H](O)CC(=O)O3)[C@H]21` (some centres not stated) and `C=CCO[C@H]1C[C@@H](C)C=C2C=C[C@H](C)[C@H](CCC3C[C@@H](O)CC(=O)O3)[C@H]21` (some centres not stated) are within 1.5-fold of each other in IC50: 360 nM for the first, 370 nM for the second.

Going from `C=CCC(=O)O[C@H]1C[C@@H](C)C=C2C=C[C@H](C)[C@H](CCC3C[C@@H](O)CC(=O)O3)[C@H]21` (some centres not stated) to `CC(=O)O[C@H]1C[C@@H](C)C=C2C=C[C@H](C)[C@H](CCC3C[C@@H](O)CC(=O)O3)[C@H]21` (some centres not stated), the IC50 rises from 2.9 nM to 269 nM (93-fold). The first is the more potent here.

Compared with `C[C@H]1C=C2C=C[C@H](C)[C@H](CCC3C[C@@H](O)CC(=O)O3)[C@H]2[C@@H](OCc2ccccc2)C1` (some centres not stated), `C[C@H]1C=C2C=C[C@H](C)[C@H](CCC3C[C@@H](O)CC(=O)O3)[C@H]2[C@@H](OCc2ccc(F)cc2)C1` (some centres not stated) is 5.7-fold lower in IC50: 27 nM for the first, 4.7 nM for the second. The second is the more potent here.

Going from `CO[C@H]1C[C@@H](C)C=C2C=C[C@H](C)[C@H](CCC3C[C@@H](O)CC(=O)O3)[C@H]21` (some centres not stated) to `C[C@H]1C=C2C=C[C@H](C)[C@H](CCC3C[C@@H](O)CC(=O)O3)[C@H]2[C@@H](OCc2ccc(Cl)cc2)C1` (some centres not stated), the IC50 falls from 2810 nM to 170 nM (17-fold). The second is the more potent here.

tested on: not listed separately; assay: The relative potency by comparing its IC50 value with that of mevastatin
How it was run: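 Compounds were tested in salt form for intrinsic inhibition of HMG-CoA reductase. Mevastatin (compactin) was run alongside in the same test and set to a relative potency of 100. Each compound's relative potency was derived by comparing its IC50 with that of mevastatin.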

`C=C(C)CO[C@H]1C[C@@H](C)C=C2C=C[C@H](C)[C@H](CCC3C[C@@H](O)CC(=O)O3)[C@H]21` (some centres not stated) and `C=CCO[C@H]1C[C@@H](C)C=C2C=C[C@H](C)[C@H](CCC3C[C@@H](O)CC(=O)O3)[C@H]21` (some centres not stated) are the same in Relative potency: 1.5 for the first, 1.5 for the second.

Compared with `C=CCC(=O)O[C@H]1C[C@@H](C)C=C2C=C[C@H](C)[C@H](CCC3C[C@@H](O)CC(=O)O3)[C@H]21` (some centres not stated), `CC(=O)O[C@H]1C[C@@H](C)C=C2C=C[C@H](C)[C@H](CCC3C[C@@H](O)CC(=O)O3)[C@H]21` (some centres not stated) is lower in Relative potency: 187 for the first, 2.1 for the second.

Compared with `C[C@H]1C=C2C=C[C@H](C)[C@H](CCC3C[C@@H](O)CC(=O)O3)[C@H]2[C@@H](OCc2ccccc2)C1` (some centres not stated), `C[C@H]1C=C2C=C[C@H](C)[C@H](CC[C@@H]3C[C@@H](O)CC(=O)O3)[C@H]2[C@@H](OC(=O)Cc2ccccc2)C1` is higher in Relative potency: 20 for the first, 29 for the second.

First: C[C@H]1C=C2C=C[C@H](C)[C@H](CCC3C[C@@H](O)CC(=O)O3)[C@H]2[C@@H](OCc2ccc(F)cc2)C1 (some centres not stated)
Second: C[C@H]1C=C2C=C[C@H](C)[C@H](CCC3C[C@@H](O)CC(=O)O3)[C@H]2[C@@H](OCc2ccc(Cl)cc2)C1 (some centres not stated)
The Relative potency of the first is higher: 119 for the first, 8.5 for the second.

With `CO[C@H]1C[C@@H](C)C=C2C=C[C@H](C)[C@H](CCC3C[C@@H](O)CC(=O)O3)[C@H]21` (some centres not stated) the Relative potency was 0.2.
